Results on 14 compounds are retold here after PubChem BioAssay AID2609 (Broad Institute, 2010).

The term pEC50 denotes the negative decadic logarithm of the EC50, by convention in mol/L.

pEC50: −log10 of the molar value.

This assay has as its system BJeLR fibroblasts viability, Alamar Blue fluorescence, 48 h. In words: viability loss in engineered Ras-driven BJ cells – cell-based, alamar blue fluorescence, powder samples, dose response (AID 2609). A digest of the protocol:
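Medium: DMEM/M199 with heat-inactivated FBS | Times: 48 h compound exposure, 37 °C, then ~16 h alamar blue | Detection: Alamar blue fluorescence, ex 544/em 590 nm | Read-out: Cell viability from alamar blue fluorescence signal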
(In general: Resazurin is reduced to fluorescent resorufin, in cell work by metabolically active cells.)

With `COc1ccc(N(C(=O)CCl)C(C(=O)NCCc2ccccc2)c2cccs2)cc1Cl` (centres undefined), the pEC50 was 6.00.

Regarding `COc1cccc(N(C(=O)CCl)C(C(=O)NCCc2ccccc2)c2cccs2)c1` (centres undefined), the pEC50 was 5.63.

Consider `Cc1ccc(N(C(=O)CCl)C(C(=O)NC2CCCCC2)c2cccnc2)cc1C` (centres undefined), for which the pEC50 is 5.85.

In the case of `O=C(CCl)N=c1sccn1Cc1ccccc1Cl`, the pEC50 is 5.31.

As to `CCOc1ccc(Nc2nc(N)nc(CCl)n2)cc1`, the pEC50 was 5.66.

Take `CCCCCCCN(C(=O)CCl)c1cccc(C)c1`: the pEC50 is 5.46.

With `COc1ccc(C(C(=O)NC2CCCCC2)N(C(=O)CCl)c2ccc(C)cc2)cc1` (centres undefined), the pEC50 is 5.08.

In the case of `COc1ccc(C(C(=O)NC2CCCCC2)N(C(=O)CCl)c2cccc(Cl)c2)cc1` (centres undefined), the pEC50 is 5.50.

For the compound `COC(=O)[C@@H]1Cc2c([nH]c3ccccc23)C(C)(C)N1C(=O)CCl`, the pEC50 was 5.40.

Turning to `COc1ccc(CN(CCC(c2ccccc2)c2ccc(OC(C)C)cc2)C(=O)CCl)cc1OC` (centres undefined), the pEC50 is 6.05.

On to `Nc1nc(CCl)nc(Nc2ccc3ccccc3c2)n1`, for which the pEC50 is 5.60.

Regarding `COc1ccc(N(C(=O)CCl)C(C(=O)NCCc2ccccc2)c2cccs2)cc1` (centres undefined), the pEC50 was 5.77.

Turning to `C=CCOc1ccccc1CN(C(=O)CCl)c1ccc2c(c1)OCO2`, the pEC50 was 5.12.

Consider `Cc1ccc(C2CC(c3cccs3)=NN2C(=O)CCl)cc1` (centres undefined), for which the pEC50 is 5.53.
